Reference: ChEMBL document CHEMBL1130412, “Antiulcer agents. 6. Analysis of the in vitro biochemical and in vivo gastric antisecretory activity of substituted imidazo[1,2-a]pyridines and related analogues using comparative molecular field analysis and hypothetical active site lattice methodologies” (J Med Chem, 1997)
Active and inactive are the calls of the source. The rule behind the calls is not given here.

Tests used:
[1] = Dissociation constant (pKa); assay type: physicochemical
[2] = tested on: Canis familiaris; assay: Intravenous effective dose for gastric antisecretory activity against histamine-stimulated gastric acid secretion in adult mongrel dogs; assay type: functional; details: Canis lupus familiaris, Stomach
How it was run: (§1)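 Adult mongrel dogs with surgically prepared Heidenhain pouches received histamine to stimulate acid secretion. Compounds were given intravenously at 0.1-5 mg/kg. Reduction in acid output was measured against the non-drug control value in the same animal. ED50 for 50% inhibition was derived by linear regression, with 95% confidence limits.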

[3] = species: Canis familiaris; assay: Peroral effective dose for gastric antisecretory activity against histamine-stimulated gastric acid secretion in adult mongrel dogs; Inactive; assay type: functional, organism-based; details: Canis lupus familiaris; Stomach
[4] = target: Potassium-transporting ATPase (Sus scrofa, UniProt P19156); assay: (§2) Inhibition of purified H+/K+ ATPase at pH 7.4 as released inorganic phosphate from ATP using hog stomach gastric membrane vesicles; assay type: tissue-based
Sequence of Potassium-transporting ATPase (Sus scrofa, UniProt P19156) (P18434 whole entry): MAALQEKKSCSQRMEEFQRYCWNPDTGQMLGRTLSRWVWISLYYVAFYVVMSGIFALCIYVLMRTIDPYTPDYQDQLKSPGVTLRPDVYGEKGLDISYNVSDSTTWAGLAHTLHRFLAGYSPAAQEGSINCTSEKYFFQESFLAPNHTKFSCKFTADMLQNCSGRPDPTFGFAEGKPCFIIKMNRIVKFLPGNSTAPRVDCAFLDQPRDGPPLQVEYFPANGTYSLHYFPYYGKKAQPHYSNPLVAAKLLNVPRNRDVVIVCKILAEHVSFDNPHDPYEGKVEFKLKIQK
Sequence of Potassium-transporting ATPase (Sus scrofa, UniProt P19156) (P19156 whole entry): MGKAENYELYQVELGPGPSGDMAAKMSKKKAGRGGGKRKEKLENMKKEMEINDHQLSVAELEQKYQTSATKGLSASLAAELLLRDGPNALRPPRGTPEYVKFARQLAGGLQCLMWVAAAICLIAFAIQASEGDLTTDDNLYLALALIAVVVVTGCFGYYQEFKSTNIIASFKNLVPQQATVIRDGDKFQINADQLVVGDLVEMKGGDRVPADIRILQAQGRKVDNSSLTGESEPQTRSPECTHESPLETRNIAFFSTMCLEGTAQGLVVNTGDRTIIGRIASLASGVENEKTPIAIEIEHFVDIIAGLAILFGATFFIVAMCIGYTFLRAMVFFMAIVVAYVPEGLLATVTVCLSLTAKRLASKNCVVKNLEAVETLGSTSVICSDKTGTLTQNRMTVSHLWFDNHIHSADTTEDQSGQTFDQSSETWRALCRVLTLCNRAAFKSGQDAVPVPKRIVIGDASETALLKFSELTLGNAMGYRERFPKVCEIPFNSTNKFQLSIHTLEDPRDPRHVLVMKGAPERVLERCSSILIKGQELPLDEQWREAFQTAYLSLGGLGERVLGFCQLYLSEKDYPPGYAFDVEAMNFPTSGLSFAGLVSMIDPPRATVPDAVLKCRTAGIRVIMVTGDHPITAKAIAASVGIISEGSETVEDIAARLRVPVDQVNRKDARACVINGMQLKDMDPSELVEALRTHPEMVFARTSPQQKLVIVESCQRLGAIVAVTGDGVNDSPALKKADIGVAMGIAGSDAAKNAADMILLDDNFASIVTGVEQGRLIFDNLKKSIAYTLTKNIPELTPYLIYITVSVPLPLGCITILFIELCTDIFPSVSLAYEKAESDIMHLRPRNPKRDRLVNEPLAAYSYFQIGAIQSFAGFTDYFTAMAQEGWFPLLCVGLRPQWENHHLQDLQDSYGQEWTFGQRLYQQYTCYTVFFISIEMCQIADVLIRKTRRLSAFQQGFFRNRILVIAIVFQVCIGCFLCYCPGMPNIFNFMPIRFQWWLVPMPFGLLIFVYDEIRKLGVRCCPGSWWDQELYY
How it was run: (§3)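 Gastric membrane vesicles from hog stomach were prepared by differential and zonal density gradient centrifugation. Activity was read as inorganic phosphate released from ATP at pH 7.4. Protein was measured by the Bradford method against a gammaglobulin standard.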

[5] = target: Potassium-transporting ATPase (Oryctolagus cuniculus); assay: Inhibition of H+/K+ ATPase as reduced acid formation in rabbit gastric glands
[6] = tested on: Canis familiaris; assay: Intravenous effective dose for gastric antisecretory activity against histamine-stimulated gastric acid secretion in adult mongrel dogs; Inactive; assay type: functional, organism-based; details: Canis lupus familiaris; Stomach; how it was run: as §1
[7] = target: T1, Potassium-transporting ATPase (Sus scrofa, UniProt P18434+P19156); assay: Ability to inhibit purified H+/K+ ATPase at pH 7.4 measured as release of inorganic phosphate from ATP using gastric membrane vesicles prepared from hog stomach; Inactive; assay type: tissue-based
T1 sequence (P18434 whole entry): as the sequence (P18434 whole entry) above
T1 sequence (P19156 whole entry): as the sequence (P19156 whole entry) above
How it was run: as §3, with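 “7.4. IC50 was taken as the concentration giving 50% inhibition of K+-stimulated activity, calculated by linear regression and reported ± standard error of the mean.” for “7.4.”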

[8] = tested on: Potassium-transporting ATPase (Oryctolagus cuniculus); assay: Inhibition of H+/K+ ATPase was evaluated by its ability to inhibit acid formation in rabbit gastric glands; Inactive
[9] = tested on: Canis familiaris; assay: Intravenous effective dose for gastric antisecretory activity against histamine-stimulated gastric acid secretion in adult mongrel dogs; Inactive-less than 20% inhibition at 5 mg/Kg (experimental); assay type: functional, organism-based; details: Canis lupus familiaris; Stomach; how it was run: as §1
[10] = target: T1, Potassium-transporting ATPase; assay: as §2; assay type: tissue-based; how it was run: as §3

## Cc1nc2c(OCc3ccccc3)cccn2c1CO
[1]
  pKa: 6.1
[2]
  ED50: 0.3 mg/kg
[3]
  ED50: inactive
[4]
  IC50: 2.2 µM
[5]; read-out: IC50
  IC50: 0.53 µM

## Cc1nc2c(OCc3ccccc3)cccn2c1C
[1]
  pKa: 7
[2]
  ED50: 0.1 mg/kg

## Cc1nc2c(OCc3ccccc3)cccn2c1N
[4]
  IC50: 0.89 µM
[5]; read-out: IC50
  IC50: 0.31 µM

## N#CCc1c(C(F)(F)F)nc2c(OCc3ccccc3)cccn12
[1]
  pKa: 2
[6]
  ED50: inactive
[3]
  ED50: inactive
[7]
  IC50: Not Active
[8]
  IC50: Not Active

## Cc1nc2c(/C=C/Cc3ccccc3)cccn2c1N
[6]
  ED50: inactive
[3]
  ED50: inactive
[4]
  IC50: 8.6 µM
[5]; read-out: IC50
  IC50: 14.1 µM

## Cc1nc2c(CCc3ccccc3)cccn2c1C
[1]
  pKa: 7.5
[2]
  ED50: 0.2 mg/kg

## Cc1ccn2c(CC#N)c(C)nc2c1OCc1ccccc1
[4]
  IC50: 13.7 µM
[5]; read-out: IC50
  IC50: 0.4 µM

## Cc1nc2c3c(ccn2c1CC#N)CCC(c1ccccc1)O3 (stereo unspecified)
[2]
  ED50: 0.06 mg/kg
[4]
  IC50: 0.092 µM
[5]; read-out: IC50
  IC50: 0.064 µM

## Cc1c(C(F)(F)F)nc2c(OCc3ccccc3)cccn12
[1]
  pKa: 2
[9]
  ED50: inactive

## Cc1c(CC#N)nc2c(OCc3ccccc3)cccn12
[1]
  pKa: 5.5
[2]
  ED50: 0.8 mg/kg

## Cc1nc2c(OCc3ccccc3)nccn2c1N
[10]
  IC50: 178 uM l-1
[5]; read-out: IC50
  IC50: 8.08 µM

## OCc1c(C(F)(F)F)nc2c(OCc3ccccc3)cccn12
[1]
  pKa: 2
[6]
  ED50: inactive
[3]
  ED50: inactive
[7]
  IC50: Not Active
[8]
  IC50: Not Active

## Cc1nc2c(CCc3ccccc3)cccn2c1CC#N
[4]
  IC50: 2 µM
[5]; read-out: IC50
  IC50: 0.13 µM

## Cc1nc2c(/C=C\c3ccccc3)cccn2c1C
[6]
  ED50: inactive
[3]
  ED50: inactive
[4]
  IC50: 28.4 µM
[5]; read-out: IC50
  IC50: 17.5 µM

## Cc1nc2c(/C=C/Cc3ccccc3)cccn2c1CC#N
[4]
  IC50: 14 µM
[5]; read-out: IC50
  IC50: 3.8 µM

## Cc1nc2c(/C=C/c3ccccc3)cccn2c1C
[4]
  IC50: 1.68 µM
[5]; read-out: IC50
  IC50: 0.99 µM

## Cc1nc2c(CCc3ccccc3)nccn2c1N
[1]
  pKa: 5.1
[9]
  ED50: inactive

## Cc1nc2c(OCc3ccccc3)nccn2c1C
[1]
  pKa: 4.8
[2]
  ED50: 2 mg/kg

## Cc1nc2c(C/C=C/c3ccccc3)cccn2c1CC#N
[6]
  ED50: inactive
[3]
  ED50: inactive
[10]
  IC50: 206 uM l-1
[5]
  IC50: 442 uM l-1

## Cc1nc2c(CCc3ccccc3)cccn2c1N
[4]
  IC50: 2.1 µM
[5]; read-out: IC50
  IC50: 1.46 µM
